Measurements: ChEMBL document CHEMBL3112440, “Design, synthesis, and SAR of a series of activated protein C (APC) inhibitors with selectivity against thrombin for the treatment of haemophilia” (Bioorg Med Chem Lett, 2014)
Calls of active or inactive are those of the source. The rule behind the calls is not given here.

Key:
Homo sapiens = species: Homo sapiens; experiment: Selectivity ratio of IC50 for human thrombin to IC50 for human APC
Prothrombin [1] = molecular target: T1, Prothrombin (Homo sapiens, UniProt P00734); experiment: Competitive inhibition of human thrombin using S-2366 as substrate
Outline: (§1)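 Ki values were calculated from the IC50 values measured in the enzyme screening assays.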

[2] = molecular target: T2, Vitamin K-dependent protein C (Homo sapiens, UniProt P04070); experiment: Inhibition of human APC using S-2366 as substrate preincubated for 300 seconds followed by substrate addition measured after 40 mins by spectrophotometric analysis
Prothrombin [3] = molecular target: T1, Prothrombin; experiment: Inhibition of human thrombin using S-2366 as substrate preincubated for 300 seconds followed by substrate addition measured after 40 mins by spectrophotometric analysis
[4] = molecular target: T2, Vitamin K-dependent protein C; experiment: Competitive inhibition of human APC using S-2366 as substrate; outline: as §1
Coagulation factor X [5] = molecular target: T3, Coagulation factor X (Homo sapiens, UniProt P00742); experiment: Inhibition of human coagulation factor 10a using S-2765 as substrate preincubated for 300 seconds followed by substrate addition measured after 40 mins by spectrophotometric analysis
Coagulation factor VII [6] = molecular target: T4, Coagulation factor VII (Homo sapiens, UniProt P08709); experiment: Inhibition of human coagulation factor 7a using spectrozyme as substrate preincubated for 300 seconds followed by substrate addition measured after 40 mins by spectrophotometric analysis in presence of tissue factor
T4 sequence (P08709 whole entry): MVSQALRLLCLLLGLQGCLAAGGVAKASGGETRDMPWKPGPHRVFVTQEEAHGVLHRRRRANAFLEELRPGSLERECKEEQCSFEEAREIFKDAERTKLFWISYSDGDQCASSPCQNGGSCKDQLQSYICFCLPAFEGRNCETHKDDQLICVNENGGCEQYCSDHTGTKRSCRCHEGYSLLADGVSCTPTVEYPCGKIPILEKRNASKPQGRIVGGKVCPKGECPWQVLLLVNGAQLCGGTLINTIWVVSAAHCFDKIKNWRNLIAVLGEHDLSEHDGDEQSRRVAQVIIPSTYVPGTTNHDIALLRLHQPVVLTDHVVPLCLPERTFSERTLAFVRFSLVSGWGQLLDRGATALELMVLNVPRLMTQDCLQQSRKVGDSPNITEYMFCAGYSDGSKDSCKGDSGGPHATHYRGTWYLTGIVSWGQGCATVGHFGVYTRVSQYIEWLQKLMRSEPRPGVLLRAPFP

Coagulation factor XI [7] = molecular target: T5, Coagulation factor XI (Homo sapiens, UniProt P03951); experiment: Inhibition of human coagulation factor 11a using S-2366 as substrate preincubated for 300 seconds followed by substrate addition measured after 40 mins by spectrophotometric analysis
Coagulation factor XI [8] = molecular target: T5, Coagulation factor XI; experiment: Competitive inhibition of human coagulation factor 11a using S-2366 as substrate; outline: as §1
Coagulation factor X [9] = molecular target: T3, Coagulation factor X; experiment: Competitive inhibition of human coagulation factor 10a using S-2765 as substrate; outline: as §1
[10] = Lipophilicity, log D of the compound at pH 7.4 by chromatographic method; type: physicochemical; details: buffer
Coagulation factor VII [11] = molecular target: T4, Coagulation factor VII; experiment: Competitive inhibition of human coagulation factor 7a using spectrozyme as substrate; outline: as §1
Plasma [12] = experiment: Antifibrinolytic activity in human citrated plasma assessed as prolongation of clot-lysis time at 28 uM by spectrophotometric analysis; type: functional, cell-free
Outline: (§2)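 Citrated plasma from healthy volunteers. Tissue plasminogen activator was added to start plasmin generation, and clot-lysis time was recorded with test compound present (n = 2).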

[13] = molecular target: Coagulation factor IX (Homo sapiens) (UniProt P00740); experiment: Inhibition of coagulation factor 9a (unknown origin)-mediated hydrolysis of Z-D-Arg-Gly-Arg-pNA at 100 uM relative to control
Plasma [14] = experiment: Antifibrinolytic activity in human citrated plasma assessed as prolongation of clot-lysis time at 101 uM by spectrophotometric analysis; type: functional, cell-free; outline: as §2

Structure (SMILES) | Ratio IC50 (Homo sapiens) | Ki (Prothrombin [1]) [µM] | IC50 [2] [µM] | IC50 (Prothrombin [3]) [µM] | Ki [4] [µM] | IC50 (Coagulation factor X [5]) [µM] | IC50 (Coagulation factor VII [6]) [µM] | IC50 (Coagulation factor XI [7]) [µM] | Ki (Coagulation factor XI [8]) [µM] | Ki (Coagulation factor X [9]) [µM] | chromatographic logD [10] | Ki (Coagulation factor VII [11]) [µM] | inhibition [13] | Activity (Plasma [12]) | Activity (Plasma [14])
N=C(N)c1ccc(CNC(=O)[C@@H]2CCN2C(=O)[C@H](NCC(=O)O)C2CCCCC2)cc1 |  |  | 1.3 |  |  | 21 | 3.3 | 20 |  |  |  |  |  |  | 
N=C(N)c1ccc(CNC(=O)C(CCC2CCNCC2)NC(=O)[C@H](N)CC2CCCCC2)cc1 (mixture of isomers) | 8.9 | 15 | 3.1 | 28 | 0.9 |  |  |  |  |  |  |  |  |  | 
N=C(N)c1ccc(CNC(=O)[C@@H](CC2CCCN2)NC(=O)[C@@H](CC2CCCCC2)NCC(=O)O)cc1 (mixture of isomers) | 1 |  | > 44 | > 44 |  |  |  |  |  |  |  |  |  |  | 
N=C(N)c1ccc(CNC(=O)C(Cc2ccc(CN)cc2)NC(=O)[C@@H](CC2CCCCC2)NCC(=O)O)cc1 (mixture of isomers) | 3.3 | 2 | 1.1 | 3.7 | 0.3 | 42 |  | 43 | 19 | 14 |  |  |  |  | 
N=C(N)c1ccc(CNC(=O)[C@@H](NC(=O)[C@@H](CC2CCCCC2)NCC(=O)O)C2CCNCC2)cc1 | 8.4 | 14 | 3.1 | 26 | 0.9 |  |  | > 44 | > 19 |  |  |  |  |  | 
N#Cc1ccc(CC(NC(=O)[C@@H](CC2CCCCC2)NCC(=O)O)C(=O)NCc2ccc(C(=N)N)cc2)cc1 (mixture of isomers) | 5.4 | 2 | 3.8 | 3.8 | 1.1 |  |  |  |  |  |  |  |  |  | 
N=C(N)c1ccc(CNC(=O)C2(NC(=O)[C@H](NCC(=O)O)C3CCCCC3)Cc3ccccc3C2)cc1 | 21 | 19 | 1.7 | 36 | 0.5 | 48 | 8.9 | > 44 | > 19 | 16 | 0.93 | 7 | 40% |  | Active
N=C(N)c1ccc(CNC(=O)[C@H](CC2CCCN2)NC(=O)[C@@H](CC2CCCCC2)NCC(=O)O)cc1 (mixture of isomers) | 1.3 | 4 | 5.6 | 7 | 1.6 |  |  |  |  |  |  |  |  |  | 
N=C(N)NCCC[C@H](NC(=O)[C@H](N)C1CCCCC1)C(=O)NCc1ccc(C(=N)N)cc1 | 1.2 | 1 | 1.6 | 1.9 | 0.5 |  |  |  |  |  |  |  |  |  | 
N=C(N)NCCC[C@H](NC(=O)[C@@H](CC1CCCCC1)NCCC(=O)O)C(=O)NCc1ccc(C(=N)N)cc1 | 1.8 | 3 | 2.8 | 5.2 | 0.8 |  |  | > 44 | > 19 |  |  |  |  |  | 
N=C(N)c1ccc(CNC(=O)C(CC2CCNCC2)NC(=O)[C@@H](CC2CCCCC2)NCC(=O)O)cc1 (mixture of isomers) | 9.1 | 6 | 1.3 | 12 | 0.4 |  |  |  |  |  |  |  |  |  | 
N=C(N)c1ccc(CNC(=O)[C@H](Cc2cccc3ccccc23)NC(=O)[C@@H](CC2CCCCC2)NCC(=O)O)cc1 | 11 | 6 | 1.1 | 12 | 0.3 |  |  |  |  |  | 1.97 |  |  |  | 
N=C(N)c1ccc(CNC(=O)C(CCC2CCNCC2)NC(=O)[C@@H](NCC(=O)O)C2CCCCC2)cc1 (mixture of isomers) | 1 |  | > 44 | > 44 |  |  |  |  |  |  |  |  |  |  | 

The next compounds have a lower IC50 [2] than those just listed; values first:

Ratio IC50 (Homo sapiens) | Ki (Prothrombin [1]) [µM] | IC50 [2] [µM] | IC50 (Prothrombin [3]) [µM] | Ki [4] [µM] | IC50 (Coagulation factor X [5]) [µM] | IC50 (Coagulation factor VII [6]) [µM] | IC50 (Coagulation factor XI [7]) [µM] | Ki (Coagulation factor XI [8]) [µM] | Ki (Coagulation factor X [9]) [µM] | chromatographic logD [10] | Ki (Coagulation factor VII [11]) [µM] | inhibition [13] | Structure (SMILES) | Activity (Plasma [12]) | Activity (Plasma [14])
5.3 | 3 | 0.98 | 5.2 | 0.3 |  |  |  |  |  |  |  |  | N=C(N)c1ccc(CNC(=O)[C@H](Cc2ccc3ccccc3c2)NC(=O)[C@@H](CC2CCCCC2)NCC(=O)O)cc1 |  | 
23 | 12 | 0.92 | 22 | 0.3 | > 130 | > 133 | > 44 | > 19 | > 43 | < 0 | > 100 | inactive | N=C(N)c1ccc(CNC(=O)C(CCC2CCNCC2)NC(=O)[C@@H](CC2CCCCC2)NCC(=O)O)cc1 (mixture of isomers) | Active | 
9.1 | 3 | 0.67 | 6.1 | 0.2 |  |  |  |  |  |  |  |  | N=C(N)c1ccc(CNC(=O)[C@H](Cc2ccccc2)NC(=O)[C@@H](CC2CCCCC2)NCC(=O)O)cc1 |  | 
2.8 | 1 | 0.47 | 1.3 | 0.1 |  |  |  |  |  |  |  |  | N=C(N)NCCC[C@H](NC(=O)[C@@H](CC1CCCCC1)NCC(=O)O)C(=O)NCc1ccc(C(=N)N)cc1 |  | 
15 | 2 | 0.26 | 3.9 | 0.1 | 23 |  | 1.9 | 0.8 | 8 | 0.02 |  |  | N=C(N)c1ccc(CNC(=O)[C@H](Cc2ccc(O)cc2)NC(=O)[C@@H](CC2CCCCC2)NCC(=O)O)cc1 |  | 
6.9 | 0.5 | 0.13 | 0.9 | 0.04 | > 44 |  | 0.58 | 0.3 | > 15 |  |  |  | N=C(N)c1ccc(CNC(=O)[C@H](Cc2ccc(N)cc2)NC(=O)[C@@H](CC2CCCCC2)NCC(=O)O)cc1 |  | 
